Test results reported in ChEMBL document CHEMBL1146555, “Bioactive novel polyphenols from the fruit of Manilkara zapota (Sapodilla)” (J Nat Prod, 2003).

Key:
[1] = system: Radical scavenging activity; assay: Antioxidant activity assessed as DPPH radical scavenging activity after 30 mins; type: functional
Method in brief: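 Test samples in DMSO mixed with 300 µM ethanolic DPPH, incubated 37 °C for 30 min, absorbance read at 515 nm. Final test concentrations typically 1-50 µg/mL. Percent inhibition relative to DMSO-treated control; IC50 = concentration scavenging 50% of DPPH radicals.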

HCT-116 = assay: Cytotoxicity against human HCT116 cells after 72 hrs by MTT assay; type: functional, cell-based; details: HCT-116, 72 h
Method in brief: (§1)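 Human colon cancer cells kept in DMEM with 10% FBS, 5% CO2, 37 °C, no antibiotics. About 3.0 × 10^4 cells per well, grown to 40% confluence, then exposed to compounds in DMSO for 72 h. MTT (5 mg/mL stock) added 4 h, formazan solubilized, absorbance at 570 nm. Octuplicate wells, mean and SD; IC50 by linear regression.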

SW480 = assay: Cytotoxicity against human SW480 cells after 72 hrs by MTT assay; type: functional, cell-based; details: SW480, 72 h; method in brief: as §1

IC50 [1] | Structure (SMILES) | IC50 (HCT-116) | IC50 (SW480)
23.5 µM | O=C(/C=C/c1ccc(O)c(O)c1)O[C@@H]1C[C@](O)(C(=O)O)C[C@@H](O)[C@H]1OC(=O)c1cc(O)c(O)c(O)c1 | 154 µM | 134 µM
12.9 µM | COC(=O)[C@]1(O)C[C@@H](O)[C@@H](OC(=O)c2cc(O)c(O)c(O)c2)[C@H](OC(=O)/C=C/c2ccc(O)c(O)c2)C1 | 190 µM | 160 µM
39.5 µM | O=C(/C=C/c1ccc(O)c(O)c1)O[C@@H]1C[C@](O)(C(=O)O)C[C@@H](O)[C@H]1O [CHLOROGENIC ACID] | 367 µM | 353 µM
 | O=C(O[C@@H]1Cc2c(O)cc(O)cc2O[C@@H]1c1cc(O)c(O)c(O)c1)c1cc(O)c(O)c(O)c1 [EPIGALOCATECHIN GALLATE] | 161 µM | 195 µM
